Key:
[1] = system: several other cell lines; settings: literature values across several other cell lines ref 33, 34; cited from earlier work
[2] = system: L363 cells; assay: Cell viability; type: cell-based, Human; settings: L363, 72 h treatment, four replicates ± SEM
Method in brief: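 MTS viability run in quadruplicate at the stated times and doses. Lines were grown in RPMI-1640 with 2 mM L-glutamine, 10% FBS and penicillin/streptomycin at 37 °C, 5% CO2. MTS reagent was added directly for 90 min at 37 °C. Formazan absorbance was read at 500 nm. Viability was normalised to DMSO-treated wells.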

## CN(C)c1ccc(Nc2c3ccc(NC(=O)CCN4CCCC4)cc3nc3cc(NC(=O)CCN4CCCC4)ccc23)cc1 [BRACO-19]
[1]
  IC50: 1 to 13 µM
[2]
  IC50: 15.3 ± 4.3 µM
